The record followed here is ChEMBL document CHEMBL1781970, “Synthesis and antiproliferative evaluation of 23-hydroxybetulinic acid derivatives” (Eur J Med Chem, 2011).

What all share (format): functional, cell-based
One experiment has as its system MCF7. The experiment in a line: Antiproliferative activity against human MCF7 cells after 72 hrs by MTT assay. Conditions: MCF7, 72 h. Put shortly:
(§1)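 Cells grown in RPMI 1640 with 10% FBS and 1% penicillin-streptomycin at 37 °C, 5% CO2, then seeded overnight in 96-well plates. Test compounds were dissolved in DMSO (doxorubicin control in PBS) and given at various concentrations for 72 h at 37 °C. MTT (5 mg/mL in PBS) was added for 4 h and OD read at 570 nm. IC50 was taken from dose-response curves; mean ± SD, ≥3 independent experiments.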

In another experiment the test system is A-375. The experiment in a line: Antiproliferative activity against human A375 cells after 72 hrs by MTT assay. Conditions: A-375, 72 h. An outline of the steps:
as §1

The test system of a further experiment is HeLa. The experiment in a line: Antiproliferative activity against human HeLa cells after 72 hrs by MTT assay. An outline of the steps:
as §1

Another experiment concerns HepG2. The experiment in a line: Antiproliferative activity against human HepG2 cells after 72 hrs by MTT assay. To be noted: HepG2, 72 h. Put shortly: as §1
For a further experiment, the system named is B16. Put plainly: Antiproliferative activity against mouse B16 cells after 72 hrs by MTT assay. To be noted: B16, 72 h. Put shortly:
as §1

The structures appear in SMILES notation.

As to `C=C(C)[C@@H]1CC[C@]2(C(=O)N3CCNCC3)CC[C@]3(C)[C@H](CC[C@@H]4[C@@]5(C)CC[C@H](OC(C)=O)[C@@](C)(COC(C)=O)[C@@H]5CC[C@]43C)[C@@H]12`, the IC50 was found to be 4.89 µM in the experiment on MCF7; 18.8 µM in the experiment on A-375; 18.8 µM in the experiment with HeLa; 17.7 µM with HepG2; 13.1 µM in the experiment on B16.

`C=C(C)[C@@H]1CC[C@]2(C(=O)N3CCC[C@H]3C(=O)N[C@@H](CCSC)C(=O)OC)CC[C@]3(C)[C@H](CC[C@@H]4[C@@]5(C)CC[C@H](O)[C@@](C)(CO)[C@@H]5CC[C@]43C)[C@@H]12`: the IC50 in the experiment on MCF7 stood at 19.8 µM; with A-375 it was 30.1 µM; in the experiment on HeLa it was 41.3 µM; in the experiment with HepG2 it was 40.5 µM; with B16 it was 20.7 µM.

For `C=C(C)[C@@H]1CC[C@]2(C(=O)OC/C=C/CO)CC[C@]3(C)[C@H](CC[C@@H]4[C@@]5(C)CC[C@H](OC(C)=O)[C@@](C)(COC(C)=O)[C@@H]5CC[C@]43C)[C@@H]12`, the IC50 in the experiment with MCF7 is 15.9 µM; with A-375 it was 5.72 µM; in the experiment on HeLa, 16.4 µM; in the experiment with HepG2 it was 7.43 µM; in the experiment on B16, > 100 µM.

With `C=C(CO)[C@@H]1CC[C@]2(C(=O)N3CCC[C@H]3C(=O)OC)CC[C@]3(C)[C@H](CC[C@@H]4[C@@]5(C)CC[C@H](OC(C)=O)[C@@](C)(COC(C)=O)[C@@H]5CC[C@]43C)[C@@H]12`, the IC50 with MCF7 was 32 µM; in the experiment with A-375, 11.8 µM; in the experiment with HeLa, 13.1 µM; in the experiment on HepG2, 10 µM; with B16 it was 69 µM.

On to `C=C(C)[C@@H]1CC[C@]2(C(=O)O)CC[C@]3(C)[C@H](CC[C@@H]4[C@@]5(C)CC[C@H](O)[C@@](C)(COC(=O)N6CCC(N7CCCCC7)CC6)[C@@H]5CC[C@]43C)[C@@H]12`, for which the IC50 in the experiment on MCF7 amounted to 9.95 µM; in the experiment on A-375 it was 9.23 µM; with HeLa, 12.5 µM; with HepG2, 18.5 µM; in the experiment with B16 it was 7.25 µM.

Consider `C=C(C)[C@@H]1CC[C@]2(C(=O)NCC(=O)N3CCC[C@H]3C(=O)OC)CC[C@]3(C)[C@H](CC[C@@H]4[C@@]5(C)CC[C@H](O)[C@@](C)(CO)[C@@H]5CC[C@]43C)[C@@H]12`, for which the IC50 stood at 7.58 µM in the experiment on MCF7; 3.34 µM in the experiment on A-375; 4.84 µM with HeLa; 9.33 µM in the experiment with HepG2; 8.23 µM in the experiment on B16.

Regarding `C=C(C)[C@@H]1CC[C@]2(C(=O)N3CCC[C@H]3C(=O)OC)CC[C@]3(C)[C@H](CC[C@@H]4[C@@]5(C)CC[C@H](OC(C)=O)[C@@](C)(COC(C)=O)[C@@H]5CC[C@]43C)[C@@H]12`, the IC50 in the experiment with MCF7 is 27.2 µM; in the experiment on A-375 it was 5.83 µM; in the experiment on HeLa, 9.78 µM; in the experiment with HepG2, 9.78 µM; in the experiment with B16, 93.7 µM.

Turning to `C=C(CO)[C@@H]1CC[C@]2(C(=O)OC(C)C)CC[C@]3(C)[C@H](CC[C@@H]4[C@@]5(C)CC[C@H](OC(C)=O)[C@@](C)(COC(C)=O)[C@@H]5CC[C@]43C)[C@@H]12`, the IC50 was 17.2 µM in the experiment on MCF7; 21.5 µM in the experiment on A-375; 19.5 µM in the experiment with HeLa; 10.7 µM in the experiment on HepG2; 23.7 µM in the experiment on B16.

For `C=C(C)[C@@H]1CC[C@]2(C(=O)N3CCC(N4CCCCC4)CC3)CC[C@]3(C)[C@H](CC[C@@H]4[C@@]5(C)CC[C@H](O)[C@@](C)(CO)[C@@H]5CC[C@]43C)[C@@H]12`, the IC50 in the experiment with MCF7 stood at 6.78 µM; in the experiment with A-375 it was 9.67 µM; in the experiment with HeLa, 8.42 µM; in the experiment on HepG2, 12.6 µM; with B16, 5.71 µM.

Regarding `C=C(C)[C@@H]1CC[C@]2(C(=O)OCCN3CCOCC3)CC[C@]3(C)[C@H](CC[C@@H]4[C@@]5(C)CC[C@H](OC(C)=O)[C@@](C)(COC(C)=O)[C@@H]5CC[C@]43C)[C@@H]12`, the IC50 worked out at 97.6 µM with MCF7; 8.71 µM in the experiment on A-375; 9.18 µM in the experiment with HeLa; 12.3 µM with HepG2; 24.2 µM with B16.

On to `C=C(CO)[C@@H]1CC[C@]2(C(=O)OCCC(C)C)CC[C@]3(C)[C@H](CC[C@@H]4[C@@]5(C)CC[C@H](O)[C@@](C)(CO)[C@@H]5CC[C@]43C)[C@@H]12`, for which the IC50 in the experiment with MCF7 came to 12.5 µM; in the experiment on A-375, 17.9 µM; in the experiment with HeLa, 20.9 µM; with HepG2 it was 34.6 µM; in the experiment on B16, 51.2 µM.

For `C=C(C)[C@@H]1CC[C@]2(C(=O)OCCN3CCOCC3)CC[C@]3(C)[C@H](CC[C@@H]4[C@@]5(C)CC[C@H](O)[C@@](C)(CO)[C@@H]5CC[C@]43C)[C@@H]12`, the IC50 with MCF7 was 34.3 µM; with A-375, 34.2 µM; in the experiment with HeLa it was > 100 µM; with HepG2, 59.2 µM; with B16, 45.9 µM.
